Calls of active or inactive are those of the source. No cut-off for these calls is given here.

In data set [1] the test system is HT-29. As to the kind of experiment: Antitumor activity against human HT-29 cells xenografted in NCR nude mouse assessed as spheroid formation at 25 mg/kg, ip administered for 3 weeks in presence of oxaliplatin. It is filed as functional, organism-based. A digest of the protocol: (§1)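 HT-29 cells (1×10^6 bulk, or 1×10^5 FACS-sorted CD133+/CXCR4+) injected subcutaneously into NCr nude mice. Once tumors were palpable (>50 mm3), 5-fluorouracil 25 mg/kg plus oxaliplatin 2 mg/kg given IP weekly for 3 weeks, then mice randomized for further treatment. Tumor volume by Vernier caliper three times weekly. Ex vivo xenograft cells were digested with collagenase IV and assessed for 1°–4° spheroids (50–150 μm) and for Dual Hi/LGR5+ cells by flow cytometry.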
On the technique in general: Xenograft models place foreign cells or tissue in a host animal.

For data set [2], the system named is HT-29. The data set can be described thus: Antitumor activity against human HT-29 cells xenografted in NCR nude mouse assessed as increase in proportion of CSC at 25 mg/kg, ip administered for 3 weeks in presence of oxaliplatin by flow cytometry analysis (reference value: 11.37 %). It is filed as functional. A digest of the protocol: as §1
For data set [3], the system named is HT-29. As to the kind of experiment: Antitumor activity against human HT-29 cells xenografted in NCR nude mouse assessed as reduction in tumor volume at 25 mg/kg, ip administered for 3 weeks in presence of oxaliplatin by vernier caliper method. It is filed as functional, organism-based. A digest of the protocol: as §1
In data set [4] the test system is HT-29. As to the kind of experiment: Antitumor activity against human HT-29 cells xenografted in NCR nude mouse assessed as increase in number of spheroids at 25 mg/kg, ip administered for 3 weeks in presence of oxaliplatin. It is filed as functional, organism-based. Put shortly:
as §1

The subject of data set [5] is HT-29. As to the kind of experiment: Cytotoxicity against human HT-29 cells assessed as reduction in cell viability at 100 uM incubated for 60 to 72 hrs by MTT assay. It is filed as toxicity, cell-based. To be noted: ht-29, 100 µM, time 60-72 hrs. Put shortly:
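HT-29 monolayer cells were seeded at about 2.5 × 10^3 per well in DMEM:F12 with 10% FBS and incubated overnight at 37 °C, 5% CO2. Compound was added for 60–72 h. MTT (5 mg/mL in PBS) was added for 2–3 h, crystals were dissolved in DMSO and absorbance read at 590 nm. Results are percent of vehicle control, at least three replicates.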

In data set [6] the test system is Plasma. The data set can be described thus: Anticoagulant activity in pooled human plasma assessed as prolongation of activated partial thromboplastin time incubated for 4 mins by coagulometer analysis. Format: functional, cell-free. Put shortly: (§2)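 Pooled normal citrated human plasma (90 μL) mixed with 10 μL compound and 100 μL prewarmed ellagic acid APTT reagent, incubated 4 min at 37 °C, then recalcified with 100 μL prewarmed 25 mM CaCl2. Clot time read on a fibrometer (one-stage recalcification). Water blank gave the baseline. Concentration doubling APTT came from a quadratic trend-line fit.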

Data set [7] relates to Plasma. The data set can be described thus: Anticoagulant activity in human plasma assessed as prolongation of activated partial thromboplastin time by measuring concentration required to double APTT incubated for 4 mins by coagulometer analysis. Format: functional, cell-free. Put shortly: as §2
For data set [8], the system named is HT-29. As to the kind of experiment: Antitumor activity against human HT-29 cells xenografted in NCR nude mouse assessed as spheroid formation at 50 mg/kg, ip. Format: functional, organism-based. Put shortly: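 Bulk HT-29 xenografts in NCr nude mice were FUOX-pretreated, then given 50 mg/kg IP three times/week (8 doses), alone or with FUOX. Collagenase-digested tumor cells were serially cultured as 1°–4° spheroids in stem cell medium with EGF/FGF. Spheroids of 50–150 μm were counted by phase contrast, in at least three replicates.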

Data set [9] concerns HT-29. The data set can be described thus: Antitumor activity against human HT-29 cells xenografted in NCR nude mouse assessed as reduction in DCAMKL1 expression level at 50 mg/kg, ip in presence of 5-fluorouracil and oxaliplatin of by Western blot analysis. Format: functional, organism-based. A digest of the protocol:
(§3)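 Bulk HT-29 cells (1 × 10^6) were grown as subcutaneous xenografts in NCr nude mice and given FUOX (25 mg/kg FU + 2 mg/kg OX IP weekly for 3 weeks). Mice were then randomized (n = 4/arm) to 50 mg/kg IP three times/week (8 doses), alone or with FUOX. Tumor lysates (n = 2/group) were Western blotted for DCAMLK1 and BMI-1.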

Data set [10] deals with HT-29. The data set can be described thus: Antitumor activity against human HT-29 cells xenografted in NCR nude mouse assessed as reduction in BMI-1 expression level at 50 mg/kg, ip in presence of 5-fluorouracil and oxaliplatin of by Western blot analysis. It is filed as functional, organism-based. A digest of the protocol:
as §3

Data set [11] is described as follows: Toxicity in NCR nude mouse xenografted with human HT-29 cells assessed as change in body weight at 50 mg/kg, ip in presence 5-fluorouracil and oxaliplatin. It is filed as organism-based. As to conditions: in vivo.
Data set [12] is described as follows: Ex-vivo growth inhibition of mouse intestinal organoids measured for 5 to 7 days by phase contrast microscopic analysis. Format: toxicity, Intestine. To be noted: time 5-7 day. A digest of the protocol:
(§4)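 Intestinal pieces (2–4 cm) were taken from treated xenograft mice and chelated and dissociated into crypts. About 200–500 crypts were embedded in Matrigel under mouse IntestiCult medium at 37 °C, 5% CO2. Organoids were counted by phase contrast after 5–7 days.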

The nature of data set [13]: Ex-vivo growth inhibition of mouse intestinal organoids measured for 5 to 7 days in presence of 5-fluorouracil and oxaliplatin by phase contrast microscopic analysis. It is filed as toxicity, Intestine. As to conditions: time 5-7 day. Put shortly: as §4
For data set [14], the system named is HT-29. As to the kind of experiment: Antitumor activity against CD133/CXCR4-induced human HT-29 cells xenografted in NCR nude mouse assessed as reduction in tumor growth at 100 mg/kg, po administered 5 times a week for 3 weeks. It is filed as functional, organism-based. A digest of the protocol:
(§5)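 Dual Hi (CD133+/CXCR4+) HT-29 cells, FACS-sorted, injected subcutaneously at 1 × 10^5 into NCr nude mice. Mice were then randomized to vehicle or 100 mg/kg oral gavage 5 times/week for 3 weeks. Tumor volume was measured by caliper three times weekly.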

For data set [15], the system named is HT-29. As to the kind of experiment: Antitumor activity against human CD133/CXCR4-induced HT-29 cells xenografted in NCR nude mouse assessed as spheroid formation at 100 mg/kg, po administered 5 times a week for 3 weeks by phase contrast microscopic analysis. Format: functional, organism-based. Put shortly:
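Xenografts (Dual Hi HT-29, FUOX-pretreated, 100 mg/kg oral 5×/week for 3 weeks) were digested with collagenase IV and filtered at 70 μm. Cells were plated serially as 1°–3° spheroids on low-adhesion plates in stem cell medium with EGF and FGF. Spheroids of 50–150 μm were counted by phase contrast. At least three replicates.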

Data set [16] can be described thus: Toxicity in NCR nude mouse xenografted with human HT-29 cells assessed as change in body weight at 100 mg/kg, po. Format: organism-based. As to conditions: in vivo.
Data set [17] in a line: Toxicity in NCR nude mouse xenografted with human HT-29 cells assessed as bleeding at 100 mg/kg, po. Format: organism-based. To be noted: in vivo.
For data set [18], the system named is HT-29. The data set can be described thus: Antitumor activity against human HT-29 cells xenografted in NCR nude mouse assessed as reduction in tumor growth at 100 mg/kg, po administered 5 times a week for 3 weeks relative to control. It is filed as functional. Also noted: scale not given: the % may be the effect or the level left. Put shortly:
as §5

The nature of data set [19]: Cytotoxicity against human HT-29 cells assessed as inhibition of spheroid growth. As to conditions: HT-29 cell spheroids.
A short description of data set [20]: Ex-vivo growth inhibition of mouse intestinal organoids at 100 mg/kg, po measured for 5 to 7 days by phase contrast microscopic analysis. As to conditions: in vivo.
Data set [21] relates to HT-29. The data set can be described thus: Antitumor activity against human HT-29 cells xenografted in NCR nude mouse assessed as decrease in proportion of CSC at 100 mg/kg, po administered 5 times a week for 3 weeks by flow cytometry analysis.

Take `O=c1[nH]cc(F)c(=O)[nH]1` [FLUOROURACIL]: the outcome in the data set on HT-29 [1], with HT-29 [3] and in the data set with HT-29 [4] was Active. The Activity with HT-29 [2] is given as 26.4%.

The term IC50 denotes the concentration that inhibits the measured activity by half. For the compound `CC(C)CCC[C@@H](C)[C@H]1CC[C@H]2[C@@H]3CC=C4C[C@@H](OCCOc5cc(-c6oc7cc(OS(=O)(=O)[O-])cc(OCCCOc8cc(OS(=O)(=O)[O-])cc9oc(-c%10ccc(OS(=O)(=O)[O-])c(OS(=O)(=O)[O-])c%10)c(OS(=O)(=O)[O-])c(=O)c89)c7c(=O)c6OS(=O)(=O)[O-])ccc5OS(=O)(=O)[O-])CC[C@]4(C)[C@H]3CC[C@]12C.[Na+].[Na+].[Na+].[Na+].[Na+].[Na+].[Na+]`, the Activity entry is “Toxic” with HT-29 [5]; “Dose-Dependent Effect” in the data set on Plasma [6]; “Non-Toxic” in [11]; “Non-Toxic” in [12]; “Non-Toxic” in data set [13]; “Non-Toxic” in data set [16]. Also, the figures for the Activity entry (in data set [17]; in the data set on HT-29 [18]; in [20]) were “Non-Toxic”, around 70% and “Non-Toxic”, respectively. For the same compound, the result in the data set on Plasma [7], with HT-29 [8], in the data set with HT-29 [9], with HT-29 [10], with HT-29 [14] and in the data set with HT-29 [15] was Active. In addition, the outcome in the data set with HT-29 [21] was Active. In addition, in [19], the IC50 was 5.5 µM.

Source of the values: ChEMBL document CHEMBL5316316, “Designing Synthetic, Sulfated Glycosaminoglycan Mimetics That Are Orally Bioavailable and Exhibiting In Vivo Anticancer Activity” (J Med Chem, 2023).
